KCNK3 block: human KCNK3 channel inhibition, primary screen. 340,000 tested, 0.84% active. CHO-KCNK3 thallium flux, FluxOR fluorescence; stronger effect = lower value. B-score at 10 µM. O14649;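 active = B-score under library mean minus 4 SD, starting fluorescence ratio at most library mean plus 5 SD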;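 note: more negative B-score means stronger inhibition of thallium flux through KCNK3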
KCNQ1 act: potentiators or activators of human KCNQ1 potassium channel; P51787; CHO-K1 KCNQ1, thallium flux FluxOR fluorescence; stronger effect = higher value; 310,000 tested, 0.35% active; B-score at 10 µM; AID 2648;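 active = fluorescence ratio B-score, a plate-corrected score, at least three library SD, with initial intensity B-score within 5 SD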
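Test system: CHO-K1 cells stably expressing KCNQ1 / Medium: assay buffer / Also added: depolarizing K+/Tl+ stimulus, K2SO4 and Tl2SO4 each 12.5 mM in 5x stock / Incubation: 90 min dye loading and 20 min compound exposure, both at room temperature / Signal: thallium influx via FluxOR fluorescence, kinetic imaging / Evaluation: B score of baseline-normalized fluorescence ratio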
KCNQ1 block: human KCNQ1 channel inhibition. CHO-K1 KCNQ1, FluxOR thallium flux fluorescence; stronger effect = higher value. 310,000 tested, 1.3% active. P51787. B-score at 10 µM. AID 2642;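 active = compounds whose thallium flux B-score, printed positive for inhibition, exceeds three library SD while starting fluorescence stays within three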;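 note: channel opened by potassium depolarization with thallium stimulus after 20 min compound exposure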
KCNK9 block: human KCNK9 channel inhibition; AID 488922; B-score at 10 µM; Q9NPC2; HEK293 KCNK9, FluxOR thallium flux fluorescence; stronger effect = lower value; 310,000 tested, 1.2% active;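 active = ratio B-score over 3 SD below the library mean, with starting fluorescence within 5 SD of its mean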;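 note: negative B-score means less thallium flux so channel inhibition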
hERG protect: compounds protecting human hERG from proarrhythmic drug block | CHO-hERG, FluxOR thallium flux, dofetilide IC70 present | 310,000 tested, 0.51% active | AID 1511 | Q12809 | activation (rescue from dofetilide block), less the hit threshold, % at 10 µM;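 active = activation above the mean of controls blocked by dofetilide plus 5 SD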;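 note: thallium influx through hERG after potassium depolarization seen as dye fluorescence rise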
KCNK9 inh conf: confirmation of human KCNK9 potassium channel inhibitors. HEK293 KCNK9 cells, FluxOR thallium flux fluorescence. inhibition, % at 10 µM. shares compounds with KCNK9 block. 4,900 tested, 43% active;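 active = thallium signal inhibited by more than 5 SD of the compound-free buffer control wells, on both duplicate plates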
Kir21 sel: selectivity of KCNK9 modulators against mouse Kir2.1 | shares compounds with KCNK9 block | inhibition, % at 10 µM | AID 492993 | 4,900 tested, 4% active | Kir2.1 cells, FluxOR thallium flux fluorescence;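 active = thallium signal drop more than 5 SD beyond the mean of the no-compound control wells, seen in both duplicate plates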;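 note: signal is fluorescence rise after thallium addition divided by baseline fluorescence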
Target sequence (P35561 whole entry, looked up): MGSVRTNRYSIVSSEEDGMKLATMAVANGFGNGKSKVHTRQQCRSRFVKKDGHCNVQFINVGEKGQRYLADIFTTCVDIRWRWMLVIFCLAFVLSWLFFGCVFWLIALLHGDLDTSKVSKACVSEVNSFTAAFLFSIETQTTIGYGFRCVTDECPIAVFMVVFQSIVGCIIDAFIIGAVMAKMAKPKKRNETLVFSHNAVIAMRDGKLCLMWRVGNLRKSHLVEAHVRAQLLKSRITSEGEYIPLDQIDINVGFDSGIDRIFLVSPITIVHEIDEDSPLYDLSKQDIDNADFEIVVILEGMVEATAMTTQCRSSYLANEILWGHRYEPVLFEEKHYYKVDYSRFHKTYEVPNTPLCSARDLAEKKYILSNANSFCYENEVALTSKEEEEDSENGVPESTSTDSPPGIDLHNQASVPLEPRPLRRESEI
KCNK9 uninduced: second counter-screen for KCNK9 modulators: effect in non-induced cells; inhibition, % at 10 µM; shares compounds with KCNK9 block; non-induced KCNK9-HEK293, FluxOR thallium flux; AID 492997; 4,900 tested, 40% active;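 active = thallium signal drop beyond 5 SD of the untreated control mean, on both duplicate plates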
Numbers stand for hits; . = inactive; / = not tested or not shown. The list is not random: actives were taken first. Their share in the collection is about 3.1%.

SMILES	KCNK3 block	KCNQ1 act	KCNQ1 block	KCNK9 block	hERG protect	KCNK9 inh conf	Kir21 sel	KCNK9 uninduced
COc1cc(/C=C/C(=O)O[C@H]2[C@H](O[C@@H]3O[C@@H](C)[C@H](O)[C@@H](O)[C@H]3O)[C@@H](O)[C@H](OCCc3ccc(O)c(OC)c3)O[C@@H]2CO)ccc1O	.	/	/	/	/	/	/	/
CSc1ccccc1NC(=O)CSCc1ccc(C)cc1	.	.	.	.	.	.	.	.
Cc1cc(C)c2c(N)c(C(=O)c3ccc(Cl)cc3)sc2n1	.	.	.	.	.	/	/	/
CCOc1ccc(N2CC(NS(=O)(=O)c3cccnc3)CC2=O)cc1 (centres undefined)	.	.	.	.	.	/	/	/
O=C1CC(N2CCN(C3CC(=O)N(CCc4ccccc4)C3=O)CC2)C(=O)N1CCc1ccccc1 (centres undefined)	.	.	.	.	.	/	/	/
CN(C)c1nc(-c2cccnc2)nc(-c2ccccc2)c1C#N	.	.	.	.	.	/	/	/
COc1cc(C)ccc1OCCOc1c(Cl)cc(Cl)cc1Cl	.	.	.	.	.	/	/	/
Cc1ccc(N2C(=O)N3[C@H](c4ccc(F)cc4)[C@@H]4C(=O)N(C5CCCCC5)C(=O)[C@@H]4[C@]3(Cc3ccccc3)C2=O)cc1	.	.	.	.	.	/	/	/
Cc1cccc(C(=O)NCC(=O)NNC(=O)c2ccccc2O)c1	.	.	.	.	.	/	/	/
CCOC(=O)C1CCN(Cc2cc(Cl)c3ccccc3c2O)CC1	.	.	.	.	.	.	.	.
O=C(c1cc(Cl)ccc1F)N1CCCC(Nc2ccc3c(c2)OCCO3)C1 (centres undefined)	.	.	.	.	.	.	.	.
COc1cccc(C(=O)Nc2cccc(-c3nnc(-c4ccco4)o3)c2)c1	.	.	.	.	.	/	/	/
Cc1cccc(OCc2nc(-c3ccc(Br)o3)no2)c1	.	.	.	.	.	.	.	24%
CSCCNC(=O)c1cccc(Cl)c1	.	.	.	.	.	/	/	/
CC(=O)N1CC(C)Oc2ccc(S(=O)(=O)NC(CC(=O)O)c3cc(C)ccc3C)cc21 (centres undefined)	.	.	.	.	.	/	/	/
CCN1/C(=C/c2sc(-c3ccccc3C)c[n+]2C)Sc2ccccc21	-10	.	11	-13	.	69%	64%	28%
Cc1ccc(C(=O)NC(=S)N(C)Cc2ccccc2)cc1	.	.	.	.	.	/	/	/
CC1=CC2=NC(=O)/C(=C\c3cc(C)n(-c4cccc(Cl)c4)c3C)C(=N)N2O1	.	.	.	.	.	/	/	/
O=c1[nH]c2nc(Br)[nH]c(=O)c2[nH]1	.	/	/	/	/	/	/	/
O=C(NCCc1cccc(Cl)c1)c1ccc(Cl)c([N+](=O)[O-])c1	.	.	.	.	.	.	.	.
c1ccc(-c2nc3ccccn3c2NCc2ccc3c(c2)OCO3)cc1	.	.	.	.	.	/	/	/
O=C(/C=C/c1ccccc1)N1c2ccccc2Sc2ccc(C(F)(F)F)cc21	.	.	.	-9.2	.	26%	.	36%
CCOC(=O)Cn1c(=NC(=O)CSC(C)=O)sc2cc(F)ccc21	.	.	.	-8.6	.	63%	.	33%
COC(=O)N/N=C(\C)c1ccc(Br)cc1	.	.	.	.	.	/	/	/
COc1cccc(CNS(=O)(=O)c2ccccc2Br)c1OC	.	/	/	/	/	/	/	/
SMILES	KCNK3 block	KCNQ1 act	KCNQ1 block	KCNK9 block	hERG protect	KCNK9 inh conf	Kir21 sel	KCNK9 uninduced
CCOc1cc(C)c(C(C)C)cc1S(=O)(=O)n1cnc(C)c1	.	.	.	.	.	.	.	.
S=c1[nH]nc(-c2cc3c(s2)-c2ccccc2CC3)o1	.	71	.	.	134	.	.	.
COc1ccccc1NS(=O)(=O)c1cc(NC(=O)C2CCC2)ccc1N1CCCCC1	.	.	.	-8.5	.	34%	.	26%
Cc1ccccc1NC(=S)N/N=C/C(C)c1ccccc1 (centres undefined)	.	.	.	.	.	/	/	/
Cc1cc(C)c(C#N)c(SCc2cc3c(cc2Cl)OCO3)n1	.	.	.	-8.48	.	35.5%	.	36.5%
Cc1cccc(C(=O)NC(=S)Nc2ccc(Cc3ccncc3)cc2)c1	.	.	.	.	.	.	.	.
COc1ccc(C2CC(c3ccccc3)=NN2C(=O)COC(=O)C2(C)CC2(Cl)Cl)cc1 (centres undefined)	.	.	.	.	.	.	.	.
Cc1ccc(C)n1-c1nn(S(=O)(=O)c2ccccc2)c2cccc(F)c12	.	.	.	-15	.	58%	.	42%
CCC1(C)CN=C(c2ccccc2)NC1 (centres undefined)	.	/	/	/	/	/	/	/
COc1ccccc1C(=O)NCCC(=O)NC1CCCCCC1	.	/	/	/	/	/	/	/
CS(=O)(=O)N(CC(=O)Nc1ccccc1Br)Cc1ccccc1	.	.	.	.	.	/	/	/
Cc1ccc(C)c(N2CCN(C(=O)c3cc(S(=O)(=O)N4CCOCC4)ccc3F)CC2)c1	.	.	.	.	.	.	.	.
CC1Sc2ccc(S(=O)(=O)CCC(=O)N3CCN(c4cccc(Cl)c4)CC3)cc2NC1=O (centres undefined)	.	.	.	.	.	/	/	/
NC(=O)NCCCC(=O)NCC(c1ccccc1Cl)c1c[nH]c2ccccc12 (centres undefined)	.	.	.	.	.	/	/	/
Cc1cccc(-n2c(SCC(N)=O)nc3c(c2=O)C2(CCCC2)Cc2ccccc2-3)c1	.	.	.	-9	.	53%	.	35%
N=C1/C(=C/c2cccs2)C(=O)N=C2SN=C(SCc3ccccc3)N12	.	.	.	.	.	/	/	/
O=C(Nc1cccnc1Cl)c1cccnc1Cl	.	.	.	.	.	/	/	/
COc1cc(OC)cc(-c2c(-c3cccs3)c3cc(-c4ccn[nH]4)ccc3n2C)c1	.	/	/	/	/	/	/	/
CC(C)CC1Nc2ncnc(N3CCCCC3)c2N(Cc2ccccc2)C1=O (centres undefined)	.	.	.	-9.12	.	39.0%	.	38.0%
Brc1ccc(Cn2c(-c3ccc(Br)o3)nc3ccccc32)o1	.	.	.	-8.8	.	.	.	32%
CCOC(=O)c1c(NC(=O)c2nn(CC)cc2Br)c(C#N)nn1-c1ccccc1	.	.	.	-9.3	.	30%	.	33%
Cc1cccc(C(=O)O/N=C/c2c(Cl)n(C)c3ccccc23)c1	.	.	.	-12	.	48%	.	34%
CC(C)(C)NC(=O)N1c2ccccc2Sc2ccccc21	.	.	.	.	.	.	.	.
